Test results reported in ChEMBL document CHEMBL5724801, “EUbOPEN Chemogenomics Library - Multiplex” (2024).
“And” between values parts separate entries of the source, which are not always exact repeats. Equal entries are not always repeated.

Tested on: U2OS
Assay: Multiplex assay against U2OS
Assay type: toxicity, cell-based
Conditions: human
Outline: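 Live cells carried four stains from seeding: Hoechst33342, BioTracker Green Microtubule Cytoskeleton Dye, MitoTracker Red and Annexin V Alexa Fluor 680. They were imaged on a CQ1 microscope at 37°C and 5% CO2 after compound addition. Using CellPathfinder machine-learning gating, cells were split into Hoechst high-intensity objects or normal cells, normal cells into healthy, pyknosed or fragmented nuclei, and pyknosed cells into mitotic or apoptotic; tubulin, mitochondrial-mass and membrane-permeability phenotypes are per cents of healthy-nucleus cells.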

[1] = 12 h, 1 µM, compound concentration 1 uM
[2] = 12 h, 10 µM, compound concentration 10 uM
[3] = 24 h, 1 µM, compound concentration 1 uM
[4] = 24 h, 10 µM, compound concentration 10 uM
[5] = 48 h, 1 µM, compound concentration 1 uM
[6] = 48 h, 10 µM, compound concentration 10 uM

Question: Which results are given for `COC(=O)c1ccc2c(c1)NC(=O)/C2=C(\Nc1ccc(N(C)C(=O)CN2CCN(C)CC2)cc1)c1ccccc1` [NINTEDANIB]?
Answer: Population Apoptotic (%) [1]: 50% and 43.75%; Population Fragmented Nuclei (%) [1]: 2.42% and 2.88%; Population Healthy Nuclei (%) [1]: 89.37% and 85.61%; Population Hoechst High Intensity Objects (%) [1]: 0%; Population Membrane Permeable-Phenotype (%) [1]: 1.62% and 4.2%; Population Mitochondria Different-Phenotype (%) [1]: 0% and 14.29%; Population Mitotic Cells (%) [1]: 50% and 56.25%; Population Normal (%) [1]: 100%; Population Pyknosed Nuclei (%) [1]: 8.21% and 11.51%; Population Tubulin-Different-Phenotype (%) [1]: 1.89% and 2.52%; Total Cell Count [1]: 414 and 139; Population Apoptotic (%) [2]: 48.33% and 44.44%; Population Fragmented Nuclei (%) [2]: 3.26% and 6.04%; Population Healthy Nuclei (%) [2]: 72.3% and 74.18%; Population Hoechst High Intensity Objects (%) [2]: 0%; Population Membrane Permeable-Phenotype (%) [2]: 21.97% and 30.37%; Population Mitotic Cells (%) [2]: 51.67% and 55.56%; Population Normal (%) [2]: 100%; Population Pyknosed Nuclei (%) [2]: 24.44% and 19.78%; Population Tubulin-Different-Phenotype (%) [2]: 64.79% and 29.63%; Total Cell Count [2]: 491 and 182; Population Apoptotic (%) [3]: 35.56% and 50%; Population Fragmented Nuclei (%) [3]: 1.16% and 2.33%; Population Healthy Nuclei (%) [3]: 90.15% and 79.07%; Population Hoechst High Intensity Objects (%) [3]: 0%; Population Membrane Permeable-Phenotype (%) [3]: 1.07% and 1.47%; Population Mitotic Cells (%) [3]: 64.44% and 50%; Population Normal (%) [3]: 100%; Population Pyknosed Nuclei (%) [3]: 8.69% and 18.6%; Population Tubulin-Different-Phenotype (%) [3]: 1.28% and 1.47%; Population Apoptotic (%) [4]: 62.5% and 65.62%; Population Fragmented Nuclei (%) [4]: 5.58% and 6.29%; Population Healthy Nuclei (%) [4]: 63.02% and 57.14%; Population Hoechst High Intensity Objects (%) [4]: 0%; Population Membrane Permeable-Phenotype (%) [4]: 6.23% and 9%; Population Mitotic Cells (%) [4]: 37.5% and 34.38%; Population Normal (%) [4]: 100%; Population Pyknosed Nuclei (%) [4]: 31.4% and 36.57%; Population Tubulin-Different-Phenotype (%) [4]: 63.93% and 46%; Total Cell Count [4]: 484 and 175; Population Apoptotic (%) [5]: 57.5% and 53.12%; Population Fragmented Nuclei (%) [5]: 1.52% and 3.23%; Population Healthy Nuclei (%) [5]: 89.14% and 83.87%; Population Hoechst High Intensity Objects (%) [5]: 0%; Population Membrane Permeable-Phenotype (%) [5]: 2.1% and 4.33%; Population Mitochondria Different-Phenotype (%) [5]: 0.26% and 9.62%; Population Mitotic Cells (%) [5]: 42.5% and 46.88%; Population Normal (%) [5]: 100%; Population Pyknosed Nuclei (%) [5]: 9.35% and 12.9%; Population Tubulin-Different-Phenotype (%) [5]: 1.57% and 3.37%; Population Apoptotic (%) [6]: 78.69% and 91.94%; Population Fragmented Nuclei (%) [6]: 1.9% and 1.52%; Population Healthy Nuclei (%) [6]: 54.63% and 51.52%; Population Hoechst High Intensity Objects (%) [6]: 0.24% and 0%; Population Membrane Permeable-Phenotype (%) [6]: 1.74% and 8.82%; Population Mitochondria Different-Phenotype (%) [6]: 29.13% and 51.47%; Population Mitotic Cells (%) [6]: 21.31% and 8.06%; Population Normal (%) [6]: 99.76% and 100%; Population Pyknosed Nuclei (%) [6]: 43.47% and 46.97%; Population Tubulin-Different-Phenotype (%) [6]: 69.57% and 76.47%

Question: How did the “Population Apoptotic (%)” value [1] turn out when `O=C(Nc1cc(C(F)(F)F)ccc1N1CCCCC1)c1ccncc1` was run?
Answer: 66.67% and 37.5%

Question: And the “Population Fragmented Nuclei (%)” value [1]?
Answer: 2.62% and 1.94%

Question: What about the “Population Healthy Nuclei (%)” value [1] of the same molecule?
Answer: 90.31% and 82.58%

Question: What about the “Population Hoechst High Intensity Objects (%)” value [1] of the same molecule?
Answer: 0%

Question: And the “Population Membrane Permeable-Phenotype (%)” value [1]?
Answer: 1.74% and 3.12%

Question: What about the “Population Mitochondria Different-Phenotype (%)” value [1] of the same molecule?
Answer: 0% and 2.34%

Question: What about the “Population Mitotic Cells (%)” value [1] of the same molecule?
Answer: 33.33% and 62.5%

Question: What about the “Population Normal (%)” value [1] of the same molecule?
Answer: 100%

Question: What about the “Population Pyknosed Nuclei (%)” value [1] of the same molecule?
Answer: 7.07% and 15.48%

Question: What about the “Population Tubulin-Different-Phenotype (%)” value [1] of the same molecule?
Answer: 1.16% and 0.78%

Question: What about the “Total Cell Count” value [1] of the same molecule?
Answer: 382 and 155

Question: And the “Population Apoptotic (%)” value [2]?
Answer: 32.65% and 31.25%

Question: What about the “Population Fragmented Nuclei (%)” value [2] of the same molecule?
Answer: 1.78% and 5.19%

Question: What about the “Population Healthy Nuclei (%)” value [2] of the same molecule?
Answer: 87.31% and 74.03%

Question: What about the “Population Hoechst High Intensity Objects (%)” value [2] of the same molecule?
Answer: 0%

Question: What about the “Population Membrane Permeable-Phenotype (%)” value [2] of the same molecule?
Answer: 2.81% and 6.14%

Question: What about the “Population Mitotic Cells (%)” value [2] of the same molecule?
Answer: 67.35% and 68.75%

Question: And the “Population Normal (%)” value [2]?
Answer: 100%

Question: What about the “Population Pyknosed Nuclei (%)” value [2] of the same molecule?
Answer: 10.91% and 20.78%

Question: And the “Population Tubulin-Different-Phenotype (%)” value [2]?
Answer: 6.89% and 7.89%

Question: And the “Total Cell Count” value [2]?
Answer: 449 and 154

Question: What about the “Population Apoptotic (%)” value [3] of the same molecule?
Answer: 24.39% and 47.37%

Question: And the “Population Fragmented Nuclei (%)” value [3]?
Answer: 2.34% and 1.57%

Question: And the “Population Healthy Nuclei (%)” value [3]?
Answer: 89.65% and 88.48%

Question: What about the “Population Hoechst High Intensity Objects (%)” value [3] of the same molecule?
Answer: 0%

Question: What about the “Population Membrane Permeable-Phenotype (%)” value [3] of the same molecule?
Answer: 0.65% and 1.78%

Question: What about the “Population Mitochondria Different-Phenotype (%)” value [3] of the same molecule?
Answer: 0.22% and 4.73%

Question: And the “Population Mitotic Cells (%)” value [3]?
Answer: 75.61% and 52.63%

Question: What about the “Population Normal (%)” value [3] of the same molecule?
Answer: 100%

Question: What about the “Population Pyknosed Nuclei (%)” value [3] of the same molecule?
Answer: 8.01% and 9.95%

Question: And the “Population Tubulin-Different-Phenotype (%)” value [3]?
Answer: 1.09% and 0.59%

Question: What about the “Total Cell Count” value [3] of the same molecule?
Answer: 512 and 191

Question: What about the “Population Apoptotic (%)” value [4] of the same molecule?
Answer: 35.62% and 25.81%

Question: What about the “Population Fragmented Nuclei (%)” value [4] of the same molecule?
Answer: 1.19% and 3.28%

Question: What about the “Population Healthy Nuclei (%)” value [4] of the same molecule?
Answer: 86.37% and 79.78%

Question: And the “Population Hoechst High Intensity Objects (%)” value [4]?
Answer: 0%

Question: And the “Population Membrane Permeable-Phenotype (%)” value [4]?
Answer: 1.18% and 2.05%

Question: What about the “Population Mitotic Cells (%)” value [4] of the same molecule?
Answer: 64.38% and 74.19%

Question: And the “Population Normal (%)” value [4]?
Answer: 100%

Question: And the “Population Pyknosed Nuclei (%)” value [4]?
Answer: 12.44% and 16.94%

Question: And the “Population Tubulin-Different-Phenotype (%)” value [4]?
Answer: 5.13% and 1.37%

Question: What about the “Population Apoptotic (%)” value [5] of the same molecule?
Answer: 36.36% and 35.71%

Question: And the “Population Fragmented Nuclei (%)” value [5]?
Answer: 3.47% and 3.02%

Question: And the “Population Healthy Nuclei (%)” value [5]?
Answer: 86.98% and 88.52%

Question: And the “Population Hoechst High Intensity Objects (%)” value [5]?
Answer: 0%

Question: And the “Population Membrane Permeable-Phenotype (%)” value [5]?
Answer: 1% and 4.1%

Question: And the “Population Mitochondria Different-Phenotype (%)” value [5]?
Answer: 0.37% and 3.75%

Question: What about the “Population Mitotic Cells (%)” value [5] of the same molecule?
Answer: 63.64% and 64.29%

Question: And the “Population Normal (%)” value [5]?
Answer: 100%

Question: And the “Population Pyknosed Nuclei (%)” value [5]?
Answer: 9.54% and 8.46%

Question: What about the “Population Tubulin-Different-Phenotype (%)” value [5] of the same molecule?
Answer: 1.37% and 2.05%

Question: And the “Total Cell Count” value [5]?
Answer: 922 and 331

Question: What about the “Population Apoptotic (%)” value [6] of the same molecule?
Answer: 47.54% and 53.06%

Question: And the “Population Fragmented Nuclei (%)” value [6]?
Answer: 2.11% and 4.76%

Question: What about the “Population Healthy Nuclei (%)” value [6] of the same molecule?
Answer: 86.22% and 78.57%

Question: And the “Population Hoechst High Intensity Objects (%)” value [6]?
Answer: 0.19% and 0%

Question: What about the “Population Membrane Permeable-Phenotype (%)” value [6] of the same molecule?
Answer: 1.66% and 1.73%

Question: What about the “Population Mitotic Cells (%)” value [6] of the same molecule?
Answer: 52.46% and 46.94%

Question: What about the “Population Normal (%)” value [6] of the same molecule?
Answer: 99.81% and 100%

Question: And the “Population Pyknosed Nuclei (%)” value [6]?
Answer: 11.67% and 16.67%

Question: And the “Population Tubulin-Different-Phenotype (%)” value [6]?
Answer: 4.55% and 3.03%
